# Measurements as given in ChEMBL document CHEMBL1140069, “In vitro antifungal activity of polyfunctionalized 2-(hetero)arylquinolines prepared through imino Diels-Alder reactions” (2008).
# Experiments:
# Type in all cases: functional
# Nannizzia gypsea = test: Antifungal activity against Microsporum gypseum C115 after 48 hrs by broth microdilution technique
# Summary of the method: (§1)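 CLSI broth microdilution: M-27 A2 for yeasts and M-38 A for filamentous fungi. Medium is RPMI-1640 buffered to pH 7.0 with MOPS. Compound is diluted twofold from 250 to 0.98, final DMSO ≤2%. Inoculum is 1–5 × 10³ CFU/mL. Plates are incubated at 35 °C in a moist, dark chamber and read visually at 48 h. MIC100 is the lowest concentration giving total growth inhibition versus drug-free control.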
# Cryptococcus neoformans [1] = test: Antimicrobial activity against Cryptococcus neoformans IM 031631 isolate at 12.5 ug/ml after 48 hrs
# Summary of the method: (§2)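 Percent growth inhibition in 96-well microplates. Compound stocks in DMSO (≤2%) were diluted in RPMI-1640 to final 100–6.25 µg/mL, and 100 µL inoculum was added (final 200 µL). Controls were a growth well (inoculum with matching DMSO, no compound) and a sterility well (no inoculum). Inhibition was calculated against growth and sterility wells.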
# Cryptococcus neoformans [2] = test: Antimicrobial activity against Cryptococcus neoformans IM 052470 isolate at 12.5 ug/ml after 48 hrs; summary of the method: as §2
# Cryptococcus neoformans [3] = test: Antimicrobial activity against Cryptococcus neoformans IM 031706 isolate at 6.25 ug/ml after 48 hrs; summary of the method: as §2
# Cryptococcus neoformans [4] = test: Antimicrobial activity against Cryptococcus neoformans IM 031706 isolate at 50 ug/ml after 48 hrs; summary of the method: as §2
# Cryptococcus neoformans [5] = test: Antimicrobial activity against Cryptococcus neoformans IM 00319 isolate at 100 ug/ml after 48 hrs; summary of the method: as §2
# Trichophyton rubrum = test: Antifungal activity against Trichophyton rubrum C110 after 48 hrs by broth microdilution technique; settings: read-out: MIC; summary of the method: as §1
# Aspergillus fumigatus = test: Antifungal activity against Aspergillus fumigatus ATTC 26934 after 48 hrs by broth microdilution technique; summary of the method: as §1
# [6] = tested on: Trichophyton mentagrophytes; test: Antifungal activity against Trichophyton mentagrophytes ATCC 9972 after 48 hrs by broth microdilution technique; settings: ATCC 9972, 48 h; summary of the method: as §1
# Cryptococcus neoformans [7] = test: Antimicrobial activity against Cryptococcus neoformans IM 052470 isolate at 25 ug/ml after 48 hrs; summary of the method: as §2
# Cryptococcus neoformans [8] = test: Antimicrobial activity against Cryptococcus neoformans IM 052470 isolate at 50 ug/ml after 48 hrs; summary of the method: as §2
# Cryptococcus neoformans [9] = test: Antimicrobial activity against Cryptococcus neoformans IM 042074 isolate at 50 ug/ml after 48 hrs; summary of the method: as §2
# Cryptococcus neoformans [10] = test: Antimicrobial activity against Cryptococcus neoformans IM 983040 isolate at 50 ug/ml after 48 hrs
# Summary of the method: (§3)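 Clinical Cryptococcus isolates kept on Sabouraud-dextrose agar slopes; inoculum 1–5 × 10³ CFU/mL. Quinoline DMSO stocks were diluted in RPMI-1640 to final 100–6.25 µg/mL, with DMSO ≤2%. An equal volume of inoculum was added (200 µL per well). Run in triplicate.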
# Cryptococcus neoformans [11] = test: Antimicrobial activity against Cryptococcus neoformans IM 031631 isolate at 100 ug/ml after 48 hrs; summary of the method: as §2
# Cryptococcus neoformans [12] = test: Antimicrobial activity against Cryptococcus neoformans IM 972751 isolate at 50 ug/ml after 48 hrs; summary of the method: as §3
# Cryptococcus neoformans [13] = test: Antimicrobial activity against Cryptococcus neoformans IM 961951 isolate at 12.5 ug/ml after 48 hrs; summary of the method: as §2
# Cryptococcus neoformans [14] = test: Antimicrobial activity against Cryptococcus neoformans IM 972724 isolate at 100 ug/ml after 48 hrs; summary of the method: as §3
# Cryptococcus neoformans [15] = test: Antimicrobial activity against Cryptococcus neoformans ATCC 32264 at 6.25 ug/ml after 48 hrs; settings: ATCC 32264, 48 h; summary of the method: as §2
# Candida albicans [16] = test: Antimicrobial activity against Candida albicans ATCC 10231 at 12.5 ug/ml after 24 hrs; settings: ATCC 10231, 24 h
# Summary of the method: (§4)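 Growth-inhibition microplate test. Strains are grown on Sabouraud-chloramphenicol agar for 48 h at 30 °C, and inoculum is added to RPMI-1640 containing compound at a final 100–6.25, with DMSO ≤2%. Each strain has a growth control (same DMSO, no compound) and a sterility control.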
# Cryptococcus neoformans [17] = test: Antimicrobial activity against Cryptococcus neoformans IM 052470 isolate at 6.25 ug/ml after 48 hrs; summary of the method: as §2
# Cryptococcus neoformans [18] = test: Antimicrobial activity against Cryptococcus neoformans IM 961951 isolate at 50 ug/ml after 48 hrs; summary of the method: as §3
# Cryptococcus neoformans [19] = test: Antimicrobial activity against Cryptococcus neoformans IM 961951 isolate at 25 ug/ml after 48 hrs; summary of the method: as §3
# Cryptococcus neoformans [20] = test: Antimicrobial activity against Cryptococcus neoformans ATCC 32264 at 12.5 ug/ml after 48 hrs; settings: ATCC 32264, 48 h; summary of the method: as §2
# Cryptococcus neoformans [21] = test: Antimicrobial activity against Cryptococcus neoformans IM 00319 isolate at 50 ug/ml after 48 hrs; summary of the method: as §2
# Cryptococcus neoformans [22] = test: Antifungal activity against Cryptococcus neoformans ATCC 32264 after 48 hrs by broth microdilution technique; settings: ATCC 32264, 48 h; summary of the method: as §1
# Candida albicans [23] = test: Antimicrobial activity against Candida albicans ATCC 10231 at 25 ug/ml after 24 hrs; settings: ATCC 10231, 24 h; summary of the method: as §4
# Candida albicans [24] = test: Antimicrobial activity against Candida albicans ATCC 10231 at 100 ug/ml after 24 hrs; settings: ATCC 10231, 24 h; summary of the method: as §4
# Cryptococcus neoformans [25] = test: Antimicrobial activity against Cryptococcus neoformans IM 052470 isolate at 100 ug/ml after 48 hrs; summary of the method: as §2
# Cryptococcus neoformans [26] = test: Antimicrobial activity against Cryptococcus neoformans IM 00319 isolate at 25 ug/ml after 48 hrs; summary of the method: as §2
# Cryptococcus neoformans [27] = test: Antimicrobial activity against Cryptococcus neoformans IM 983040 isolate at 6.25 ug/ml after 48 hrs; summary of the method: as §3
# Cryptococcus neoformans [28] = test: Antimicrobial activity against Cryptococcus neoformans IM 031706 isolate at 12.5 ug/ml after 48 hrs; summary of the method: as §2
# Cryptococcus neoformans [29] = test: Antimicrobial activity against Cryptococcus neoformans IM 972724 isolate at 25 ug/ml after 48 hrs; summary of the method: as §3
# Cryptococcus neoformans [30] = test: Antimicrobial activity against Cryptococcus neoformans IM 042074 isolate at 12.5 ug/ml after 48 hrs; summary of the method: as §2
# Cryptococcus neoformans [31] = test: Antimicrobial activity against Cryptococcus neoformans IM 961951 isolate at 100 ug/ml after 48 hrs; summary of the method: as §2
# Cryptococcus neoformans [32] = test: Antimicrobial activity against Cryptococcus neoformans IM 983040 isolate at 25 ug/ml after 48 hrs; summary of the method: as §3
# Cryptococcus neoformans [33] = test: Antimicrobial activity against Cryptococcus neoformans ATCC 32264 at 100 ug/ml after 48 hrs; settings: ATCC 32264, 48 h; summary of the method: as §2
# Cryptococcus neoformans [34] = test: Antimicrobial activity against Cryptococcus neoformans IM 031706 isolate at 25 ug/ml after 48 hrs; summary of the method: as §2
# Candida albicans [35] = test: Antimicrobial activity against Candida albicans ATCC 10231 at 6.25 ug/ml after 24 hrs; settings: ATCC 10231, 24 h; summary of the method: as §4
# Cryptococcus neoformans [36] = test: Antimicrobial activity against Cryptococcus neoformans IM 972751 isolate at 6.25 ug/ml after 48 hrs; summary of the method: as §3
# Cryptococcus neoformans [37] = test: Antimicrobial activity against Cryptococcus neoformans IM 972751 isolate at 25 ug/ml after 48 hrs; summary of the method: as §3
# Candida albicans [38] = test: Antimicrobial activity against Candida albicans ATCC 10231 at 50 ug/ml after 24 hrs; settings: ATCC 10231, 24 h; summary of the method: as §4
# Cryptococcus neoformans [39] = test: Antimicrobial activity against Cryptococcus neoformans IM 961951 isolate at 6.25 ug/ml after 48 hrs; summary of the method: as §3
# Cryptococcus neoformans [40] = test: Antimicrobial activity against Cryptococcus neoformans IM 031706 isolate at 100 ug/ml after 48 hrs; summary of the method: as §2
smiles,measurement,setting,value
c1ccc2nc(-c3ccncc3)ccc2c1,MIC,Nannizzia gypsea,50 µg/mL
same,inhibition at 12.5 µg/mL,Cryptococcus neoformans [1],36%
same,inhibition at 12.5 µg/mL,Cryptococcus neoformans [2],24%
same,inhibition at 6.25 µg/mL,Cryptococcus neoformans [3],21%
same,inhibition at 50 µg/mL,Cryptococcus neoformans [4],69%
same,inhibition at 100 µg/mL,Cryptococcus neoformans [5],92%
same,MIC,Trichophyton rubrum,50 µg/mL
same,MIC,Aspergillus fumigatus,50 µg/mL
same,MIC,[6],50 µg/mL
same,inhibition at 25 µg/mL,Cryptococcus neoformans [7],53%
same,inhibition at 50 µg/mL,Cryptococcus neoformans [8],75%
same,inhibition at 50 µg/mL,Cryptococcus neoformans [9],87%
same,inhibition at 50 µg/mL,Cryptococcus neoformans [10],34%
same,inhibition at 100 µg/mL,Cryptococcus neoformans [11],100%
same,inhibition at 50 µg/mL,Cryptococcus neoformans [12],20%
same,inhibition at 12.5 µg/mL,Cryptococcus neoformans [13],34%
same,inhibition at 100 µg/mL,Cryptococcus neoformans [14],74%
same,inhibition at 6.25 µg/mL,Cryptococcus neoformans [15],83%
same,inhibition at 12.5 µg/mL,Candida albicans [16],41%
same,inhibition at 6.25 µg/mL,Cryptococcus neoformans [17],0%
same,inhibition at 50 µg/mL,Cryptococcus neoformans [18],89%
same,inhibition at 25 µg/mL,Cryptococcus neoformans [19],78%
same,inhibition at 12.5 µg/mL,Cryptococcus neoformans [20],90%
same,inhibition at 50 µg/mL,Cryptococcus neoformans [21],80%
same,MIC,Cryptococcus neoformans [22],50 µg/mL
same,inhibition at 25 µg/mL,Candida albicans [23],63%
same,inhibition at 100 µg/mL,Candida albicans [24],100%
same,inhibition at 100 µg/mL,Cryptococcus neoformans [25],99%
same,inhibition at 25 µg/mL,Cryptococcus neoformans [26],52%
same,inhibition at 6.25 µg/mL,Cryptococcus neoformans [27],0%
same,inhibition at 12.5 µg/mL,Cryptococcus neoformans [28],41%
same,inhibition at 25 µg/mL,Cryptococcus neoformans [29],8%
same,inhibition at 12.5 µg/mL,Cryptococcus neoformans [30],76%
same,inhibition at 100 µg/mL,Cryptococcus neoformans [31],97%
same,inhibition at 25 µg/mL,Cryptococcus neoformans [32],12%
same,inhibition at 100 µg/mL,Cryptococcus neoformans [33],100%
same,inhibition at 25 µg/mL,Cryptococcus neoformans [34],57%
same,inhibition at 6.25 µg/mL,Candida albicans [35],19%
same,inhibition at 6.25 µg/mL,Cryptococcus neoformans [36],0%
same,inhibition at 25 µg/mL,Cryptococcus neoformans [37],9%
same,inhibition at 50 µg/mL,Candida albicans [38],73%
same,inhibition at 6.25 µg/mL,Cryptococcus neoformans [39],4%
same,inhibition at 100 µg/mL,Cryptococcus neoformans [40],100%
